# Shown are actives, neighbours in structure and some others; about 3.7% of the full set was active somewhere.
# KCNQ1 block: inhibitors of human KCNQ1 potassium channel. CHO-K1 KCNQ1, FluxOR thallium flux fluorescence; stronger effect = higher value. B-score at 10 µM. 310,000 compounds, 1.3% hits;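 active = compounds whose thallium flux B-score, printed positive for inhibition, exceeds three library SD while starting fluorescence stays within three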;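 note: channel opened by potassium depolarization with thallium stimulus after 20 min compound exposure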
# Target sequence (P51787 whole entry, looked up): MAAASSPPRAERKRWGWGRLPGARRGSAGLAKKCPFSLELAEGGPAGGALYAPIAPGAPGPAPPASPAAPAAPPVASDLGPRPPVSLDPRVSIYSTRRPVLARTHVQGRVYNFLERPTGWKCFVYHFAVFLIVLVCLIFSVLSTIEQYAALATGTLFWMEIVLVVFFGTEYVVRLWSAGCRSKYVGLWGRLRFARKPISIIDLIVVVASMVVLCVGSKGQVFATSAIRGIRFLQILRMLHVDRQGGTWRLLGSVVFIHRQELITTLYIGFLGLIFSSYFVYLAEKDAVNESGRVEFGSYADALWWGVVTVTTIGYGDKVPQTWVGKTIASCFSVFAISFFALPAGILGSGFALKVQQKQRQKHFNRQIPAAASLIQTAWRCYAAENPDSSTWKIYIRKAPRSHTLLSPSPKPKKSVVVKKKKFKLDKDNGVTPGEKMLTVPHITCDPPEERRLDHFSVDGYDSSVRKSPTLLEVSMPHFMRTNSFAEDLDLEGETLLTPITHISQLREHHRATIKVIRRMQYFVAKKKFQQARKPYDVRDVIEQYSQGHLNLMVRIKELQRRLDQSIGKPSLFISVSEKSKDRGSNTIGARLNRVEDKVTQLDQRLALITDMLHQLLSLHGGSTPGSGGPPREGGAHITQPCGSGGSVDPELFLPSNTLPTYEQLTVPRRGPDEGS
# KCNQ1 pot: potentiators or activators of human KCNQ1 potassium channel. P51787. CHO-K1 KCNQ1, thallium flux FluxOR fluorescence; stronger effect = higher value. B-score at 10 µM. 310,000 compounds, 0.35% hits;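 active = fluorescence ratio B-score, a plate-corrected score, at least three library SD, with initial intensity B-score within 5 SD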
#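 Assay system: CHO-K1 cells stably expressing KCNQ1. Medium: assay buffer for compound exposure, DMSO matched across wells. Timing: 37 °C overnight plating, 90-min dark dye load, 20-min compound pretreatment. Signal: kinetic FluxOR fluorescence, 10 s baseline plus 110 s post-stimulus.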
# KCNK9 inh: blocks the human KCNK9 two-pore domain potassium channel; HEK293 KCNK9, FluxOR thallium flux fluorescence; stronger effect = lower value; B-score at 10 µM; 310,000 compounds, 1.2% hits; AID 488922;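 active = ratio B-score over 3 SD below the library mean, with starting fluorescence within 5 SD of its mean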;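 note: negative B-score means less thallium flux so channel inhibition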
# Kir21 inh: blocks the mouse Kir2.1 inward-rectifier potassium channel. 310,000 compounds, 0.85% hits. HEK293-Kir2.1, FluxOR thallium flux fluorescence; stronger effect = lower value. B-score at 10 µM;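 active = fluorescence ratio B-score at or below minus 3 SD of library scores, with starting-brightness B-score within 2 SD, cut at about -4.2 in these data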;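 note: channel flux triggered by added potassium and thallium sulfate stimulus; B-score of peak minus minimum fluorescence over baseline after thallium stimulus; more negative B-score means stronger Kir2.1 block with less thallium influx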
# hERG protect: compounds protecting human hERG from proarrhythmic drug block; AID 1511; activation (rescue from dofetilide block), less the hit threshold, % at 10 µM; CHO-hERG, FluxOR thallium flux, dofetilide IC70 present; 310,000 compounds, 0.51% hits;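 active = activation above the mean of controls blocked by dofetilide plus 5 SD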;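 note: thallium influx through hERG after potassium depolarization seen as dye fluorescence rise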
# KCNK3 inh: human KCNK3 channel inhibition, primary screen | 340,000 compounds, 0.84% hits | O14649 | B-score at 10 µM | CHO-KCNK3 thallium flux, FluxOR fluorescence; stronger effect = lower value;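 active = B-score under library mean minus 4 SD, starting fluorescence ratio at most library mean plus 5 SD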;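 note: more negative B-score means stronger inhibition of thallium flux through KCNK3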
# KCNK9 block conf: human KCNK9 inhibitor confirmation | shares compounds with KCNK9 inh | HEK293 KCNK9 cells, FluxOR thallium flux fluorescence | inhibition, % at 10 µM | 4,900 compounds, 43% hits;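 active = thallium signal inhibited by more than 5 SD of the compound-free buffer control wells, on both duplicate plates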
# Kir2-1 spec: mouse Kir2.1 off-target activity of KCNK9 modulators | shares compounds with KCNK9 inh | Kir2.1 cells, FluxOR thallium flux fluorescence | inhibition, % at 10 µM | 4,900 compounds, 4% hits | AID 492993;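 active = thallium signal drop more than 5 SD beyond the mean of the no-compound control wells, seen in both duplicate plates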;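 note: signal is fluorescence rise after thallium addition divided by baseline fluorescence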
# HEK293 Tl ctr: second check of KCNK9 modulator effects in non-induced HEK293 cells. FluxOR thallium flux. 4,900 compounds, 40% hits. shares compounds with KCNK9 inh. inhibition, % at 10 µM;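 active = thallium signal drop beyond 5 SD of the untreated control mean, on both duplicate plates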
# Hits are given with their value; - = inactive; . = not tested or not shown.
SMILES,KCNQ1 block,KCNQ1 pot,KCNK9 inh,Kir21 inh,hERG protect,KCNK3 inh,KCNK9 block conf,Kir2-1 spec,HEK293 Tl ctr
O=S(=O)(Nc1nc2ccc(Cl)cc2s1)c1cccs1,-,-,-,-,-,-,.,.,.
CCOc1ccc(NC(=S)Nc2cc(OC)c(Cl)cc2OC)cc1,-,-,-,-,-,-,.,.,.
Cc1ccc(C)c(S(=O)(=O)NCCOC(=O)Nc2sc(=S)n(C)c2C)c1,-,-,-,-,-,-,.,.,.
Cc1ccc(CON=C2CCN(c3ncc(C(F)(F)F)cc3Cl)CC2)cc1,-,-,-,-,-,-,-,-,-
CC(=O)N/C(=C/c1ccc2c(c1)OCO2)C(=O)Nc1ccccc1,-,-,-,-,-,-,.,.,.
O=C(c1ccc(Cl)c(S(=O)(=O)N2CCCCCC2)c1)N1CCCC(C(F)(F)F)C1 (stereo unspecified),-,-,-,-,-,-,-,-,-
O=C1c2ccccc2C(=O)N1Cc1nc(-c2ccccc2)no1,-,-,-,-,-,-,-,-,-
c1ccc(CC2CCN(Cc3ccccn3)CC2)cc1,-,-,-,-,-,-,.,.,.
COc1ccc(/C=N/N(c2ccccc2)c2ccccc2)cc1O,8,-,-,-,-,-,-,-,-
CCCCSc1nnc(CCCCCNC(=O)OC(C)(C)C)o1,-,-,-,-,-,-,.,.,.
CCCCOc1ccc(C(=O)NNC(=S)NC(=O)CC)cc1,-,-,-,-,-,-,.,.,.
CC(C)Cc1cc(C(=O)N2CCCC(C(=O)c3cc(F)ccc3F)C2)no1 (stereo unspecified),-,-,-,-,-,-,-,-,-
COc1ccc(CCNC(=O)C2CCN(c3nccc(C)n3)CC2)cc1,-,-,-,-,-,-,.,.,.
Oc1ccc(NCc2cccc(OCc3ccc(F)cc3)c2)cc1,-,-,-,-,-,-,.,.,.
Cc1cc(C)c(-c2csc(NC(=O)COC(=O)c3ccc4c(c3)OCO4)n2)c(C)c1,-,-,-,-,-,-,-,-,-
CCCCCCCCCn1c2c(c(=N)c3c1CCC3)CCC2,10,-,-15.6,-15.2,-,-18.7,62.0%,87.0%,42.5%
COc1ccc(C(=O)Nn2c(SCC(=O)NC3CCCCC3)nc3ccccc3c2=O)cc1,-,-,-,-,-,-,.,.,.
Cc1ccc(NC2CCCN(C(=O)c3cn(C)c4ccccc34)C2)cc1C (stereo unspecified),-,-,-,-,-,-,-,-,-
CC(=O)c1c(N2CCOCC2)[nH]c(-c2ccccc2)nc1=S,-,-,-,-,-,-,.,.,.
COCCN(C(=O)CSc1ncc(C(F)(F)F)cc1Cl)c1c(N)n(Cc2ccccc2)c(=O)[nH]c1=O,-,-,-,-,-,-,.,.,.
CCOC(=O)c1ccccc1N/C=C/C(=O)c1cccs1,-,-,-9.8,-,-,-,50%,-,39%
Cc1ccc(/C=C2\S/C(=N/S(=O)(=O)c3cccs3)NC2=O)cc1,-,-,-,-,-,-,-,-,-
CCOC(=O)CN1C(=O)C(Sc2n[nH]c(-c3ccc(O)cc3)n2)CCc2ccccc21 (stereo unspecified),-,-,-9.4,-,-,-,36%,-,-
O=C(c1ccccc1)c1nn(-c2ccccc2)c2nnc(Cc3ccccc3)c(=O)n12,-,-,-,-,-,-,-,-,-
O=C(c1ccc(F)cc1)N1CCCC(c2ccccc2)C1 (stereo unspecified),-,-,-8.8,-,-,-,36%,-,-
SMILES,KCNQ1 block,KCNQ1 pot,KCNK9 inh,Kir21 inh,hERG protect,KCNK3 inh,KCNK9 block conf,Kir2-1 spec,HEK293 Tl ctr
CN(C(=O)c1cc(-c2ccccc2)on1)C1CCCCC1,-,-,-,-,-,-,.,.,.
O=C(NC(=S)Nc1ccc2c(c1)OCCO2)c1ccccc1,-,-,-,-,-,-,.,.,.
O=C(COc1ccc(Cl)cc1Cl)N1CCCN(C(=O)COc2ccc(Cl)cc2Cl)CC1,-,-,-11,-,-,-,36%,-,-
CN(c1ccc(C(=O)COC(=O)C2CC2)cc1)S(C)(=O)=O,.,.,.,.,.,-,.,.,.
NNC(=O)c1ccc(N2CCc3ccccc32)c([N+](=O)[O-])c1,-,-,-,-,-,-,.,.,.
CCOC(=O)CSc1nc2ccccc2c(=O)n1CC(C)C,-,-,-,-,-,-,.,.,.
CC1=NN(c2ccccc2)C(=O)/C1=C\c1ccc(Oc2ccc([N+](=O)[O-])cc2[N+](=O)[O-])cc1,-,-,-,-,-,-,-,-,-
NNC(=O)COc1ccc(C(F)(F)F)cc1,-,-,-,-,-,-,.,.,.
COc1ccc2c(c1)-c1c(sn(-c3ccc(OC)c(OC)c3)c1=S)C(C)(C)N2,-,-,-,-,-,-,-,-,-
COC(=O)c1cc(NC(=O)Nc2cc(OC)ccc2OC)cc(C(=O)OC)c1,-,-,-11,-,-,-,31%,-,-
O=C(C1CCCN(S(=O)(=O)c2cccc3cccnc23)C1)N1CCc2ccccc21 (stereo unspecified),-,-,-,-,-,-,-,-,-
COc1ccc(NC(=O)Cn2c(-c3ccccc3)cn(-c3ccc(C)cc3)c2=O)cc1,-,-,-,-,-,-,.,.,.
Cc1ccc(-c2cccc(C(=O)NCCc3ccccc3)n2)c2ccccc12,-,-,-16.6,-,-,-,75.5%,-,32.0%
O=C(Nc1ccccc1)Nc1ccc(-n2ccc(C(F)(F)F)n2)cc1,6,-,-9,-,-,-,48%,-,-
COc1cccc(N(CC(=O)NCCSCc2ccco2)S(=O)(=O)c2ccccc2)c1,-,-,-,-,-,-,.,.,.
Cc1nccc(-c2ccc(-n3cnc4ccccc43)cc2)n1,-,-,-,-,-,-,-,-,-
Cc1ccc(C)c(N2CCN(S(=O)(=O)c3c(C)noc3C)CC2)c1,-,-,-,-,-,-,-,-,28%
CCc1nnc(NC(=O)c2ccc(Cl)c(S(=O)(=O)N3CCc4ccccc43)c2)s1,-,-,-13,-,-,-,68%,-,42%

# Source: PubChem BioAssay (Johns Hopkins Ion Channel Center)
